According to PubChem BioAssay AID624042 (Vanderbilt High Throughput Screening Facility, 2012):

Target: G protein-activated inward rectifier potassium channel 2 (Homo sapiens) + G protein-activated inward rectifier potassium channel 1 (Homo sapiens) (UniProt P48051+P48549)
Experiment: GIRK1/2 Tl+ flux activators after pertussis toxin – cell-based, HEK-293 hGIRK1/2, pertussis toxin-treated, thallium flux, FluoZin-2, mechanism study for GIRK activator project, dose response (AID 624042)
Conditions: HEK-293 hGIRK1/2 PTX-treated
Outline: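 System: PTX-treated HEK-293 rmGlu8/hGIRK1/2 stable cell line; medium: overnight pretreatment with 400 ng/mL pertussis toxin (PTX); also added: thallium stimulus containing EC20 glutamate; incubation: PTX pretreatment overnight at 37 °C, compounds 4 min before thallium; technique: thallium-flux fluorescence with FluoZin-2 AM dye, sampled at 1 Hz; controls: vehicle wells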

G protein-activated inward rectifier potassium channel 2 (Homo sapiens) + G protein-activated inward rectifier potassium channel 1 (Homo sapiens), sequence (P48051 whole entry, looked up): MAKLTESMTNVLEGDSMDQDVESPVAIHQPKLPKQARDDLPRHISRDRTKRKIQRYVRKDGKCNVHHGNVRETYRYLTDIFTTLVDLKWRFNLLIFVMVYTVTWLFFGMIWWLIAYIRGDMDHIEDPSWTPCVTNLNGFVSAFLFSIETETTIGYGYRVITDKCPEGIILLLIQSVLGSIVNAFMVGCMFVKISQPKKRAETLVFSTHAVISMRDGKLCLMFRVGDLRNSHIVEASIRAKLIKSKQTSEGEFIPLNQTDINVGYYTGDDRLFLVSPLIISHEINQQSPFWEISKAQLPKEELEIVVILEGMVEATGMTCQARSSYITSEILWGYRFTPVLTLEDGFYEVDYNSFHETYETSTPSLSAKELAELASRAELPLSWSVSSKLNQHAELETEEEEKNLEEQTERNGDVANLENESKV
G protein-activated inward rectifier potassium channel 2 (Homo sapiens) + G protein-activated inward rectifier potassium channel 1 (Homo sapiens), sequence (P48549 whole entry, looked up): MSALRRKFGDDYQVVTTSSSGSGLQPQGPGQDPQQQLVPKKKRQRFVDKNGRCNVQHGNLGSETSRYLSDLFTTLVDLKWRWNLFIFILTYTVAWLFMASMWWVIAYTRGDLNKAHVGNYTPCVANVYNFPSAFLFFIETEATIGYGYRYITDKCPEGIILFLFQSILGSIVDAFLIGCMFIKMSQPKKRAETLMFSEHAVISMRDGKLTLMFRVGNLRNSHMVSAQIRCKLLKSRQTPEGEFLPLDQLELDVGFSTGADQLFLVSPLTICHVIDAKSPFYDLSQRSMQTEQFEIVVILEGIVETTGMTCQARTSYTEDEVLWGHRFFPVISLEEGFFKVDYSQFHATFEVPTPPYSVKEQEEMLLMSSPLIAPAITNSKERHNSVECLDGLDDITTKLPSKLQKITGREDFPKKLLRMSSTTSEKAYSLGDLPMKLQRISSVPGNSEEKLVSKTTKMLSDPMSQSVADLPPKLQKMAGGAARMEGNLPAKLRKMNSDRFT

Question: For Cc1ccc(-c2nnn(CC(=O)NC3CC4CCC3C4)n2)cc1 (centres undefined), which EC50 is on record?
Answer: 4.22 µM

Question: Cc1cc(NC(=O)Nc2ccccc2)n(-c2ccccc2)n1 was tested. Which EC50 did it give?
Answer: 3.62 µM

Question: For CCOc1ccccc1Nc1nnc(Cc2ccccc2Cl)c(=O)[nH]1, which EC50 is on record?
Answer: 1.86 µM

Question: How did the EC50 turn out when Cc1ccc(NC(=O)Cc2ccccc2Cl)cc1S(=O)(=O)N(C)C was run?
Answer: 2.18 µM
